According to PubChem BioAssay AID504390 (Broad Institute, 2011):
Active and inactive are the calls of the source.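 The calls were made as follows: active = signal-lowering compounds whose fitted half-maximal concentration is at most ten times the top tested dose; inconclusive = flat fit at 30 to 70% inhibition, or poor fit; inactive = the rest.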

What was measured:
[1] = Hsp90 function inhibitors in yeast, dose response, S. cerevisiae, luminescence, dry powder, set 2 (AID 504390); settings: S. cerevisiae GRE-lacZ reporter, Hsp90 function, luminescence; at 26 µM (top of the series)
Summary of the method: (§1)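 Material: Saccharomyces yeast reporter strain, glucocorticoid response element driving β-galactosidase | Buffer or medium: SD-ADE yeast medium | Probe or stimulus: DOC steroid, 20 µM stock | Dosing: Compounds delivered by pin transfer | Times: 75 min treatment at 30 °C with agitation | Technique: β-galactosidase luminescence after 25 min development at 30 °C | Benchmarks: Radicicol 5 µM as positive control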

[2] = test system: S. cerevisiae GRE-lacZ reporter, Hsp90 function, luminescence; experiment: as above
Summary of the method: as §1

For `COC(=O)n1nc(-c2ccccc2)c2ccccc21`, the activity change, negative = inhibition [1] was 10.4% (inactive).

With `CN1CCN(C(=O)Cn2c3ccccc3c3nc4n(c(=O)c32)CCS4)CC1` the activity change, negative = inhibition [1] was 52.6% (inactive).

With `O=C(O)Cn1c2ccccc2c2nc3n(c(=O)c21)CCS3` the activity change, negative = inhibition [1] was 10.8% (inactive).

For `c1ccc(-c2nn(Cc3nnco3)c3ccccc23)cc1`, the activity change, negative = inhibition [1] was -30.7% (inactive).

Molecule `COC(=O)Cn1nc(-c2ccccc2)c2cccnc21` has an AC50 [2] of 25.8 µM.

`O=C(Cn1c2ccccc2c2nc3n(c(=O)c21)CCS3)N1CCCCC1` showed an AC50 [2] of 26.1 µM.

For `O=C(Cn1c2ccc(F)cc2c2nc3n(c(=O)c21)CCS3)N1CCCC1`, the activity change, negative = inhibition [1] was 39.4% (inactive).

For `COC(=O)Cn1nc(C2CC2)c2ccccc21`, the activity change, negative = inhibition [1] was -20.4% (inactive).

For `O=C(Cn1c2ccccc2c2nc3n(c(=O)c21)CCS3)N1CCC(F)(F)C1`, the activity change, negative = inhibition [1] was 29.5% (inactive).

For `COC(=O)Cn1nc(-c2cccc(C)c2)c2ccccc21`, the AC50 [2] was 3.59 µM.

For `O=C(Cn1c2ccccc2c2nc3n(c(=O)c21)CCS3)N1CCCC1`, the activity change, negative = inhibition [1] was -14.7% (inactive).

`COC(=O)Cn1nc(-c2cccc(OC)c2)c2ccccc21` showed an AC50 [2] of 4.18 µM.

For `O=C(Cn1c2ccccc2c2nc3n(c(=O)c21)CCS3)N1CCC(F)(F)CC1`, the activity change, negative = inhibition [1] was 4.34% (inactive).

In the case of `O=C(Cn1c2ccccc2c2nc3n(c(=O)c21)CCS3)N1CC=CC1`, the activity change, negative = inhibition [1] is reported as 20.7% (inactive).

With `COC(=O)Cn1nc(C(C)(C)C)c2ccccc21` the AC50 [2] was 20.7 µM.

With `CC1(O)CN(C(=O)Cn2c3ccccc3c3nc4n(c(=O)c32)CCS4)C1` the activity change, negative = inhibition [1] was 25.6% (inactive).

In the case of `COC(=O)Cn1nc(C2CCCCC2)c2ccccc21`, the AC50 [2] is reported as 3.56 µM.

For `CCc1nn(CC(=O)OC)c2ccccc12`, the activity change, negative = inhibition [1] was 35.3% (inactive).
